# Published values pooled from the literature.
# Lines come from different studies, so protocols differ.
# Target: High affinity nerve growth factor receptor (NTRK1, Homo sapiens, UniProt P04629)
SMILES,test,setting,inhibition
CN1CC(Oc2cnc(C#N)cc2-c2ccn3nc(NC(=O)C4CC4)cc3c2)C1,"enzyme activity, inhibitor",1 µM,5%
O=C(Nc1ccc(C(F)(F)F)cc1)Nc1cccc(C(=O)Nc2ccc3[nH]nc(-c4ccccc4)c3c2)c1,"enzyme activity, inhibitor, FRET",1 µM,17%
CN(C)C1CCN(CC#Cc2nn(C3CCCC3)c3nc(NCc4ccccc4)ncc23)C1 (stereo not drawn),"enzyme activity, inhibitor, FRET",0.1 µM,6%
O=C(Nc1ccc2[nH]ncc2c1)c1cccc(NC(=S)Nc2ccc(C(F)(F)F)cc2)c1,"enzyme activity, inhibitor, FRET",1 µM,58%
CNC(=O)c1cc(Oc2ccc(NC(=O)Nc3ccc(Cl)c(C(F)(F)F)c3)cc2)ccn1,"enzyme activity, inhibitor",0.3 µM,36%
CSc1nc(C)c(-c2ccnc(Nc3ccc(N4CCOCC4)cc3)c2)[nH]1,"cell-free assay, inhibitor",10 µM,10.1%
O=C(Nc1cccc(C(=O)Nc2ccc3[nH]ncc3c2)c1)Nc1ccccc1C(F)(F)F,"enzyme activity, inhibitor, FRET",1 µM,51.3%
Cc1ccc(Nc2nccc(N(C)c3ccc4c(C)n(C)nc4c3)n2)cc1S(N)(=O)=O,"enzyme activity, inhibitor",10 µM,79%
CNCc1ccc(-c2cc(-c3nc(-c4ccc(S(=O)(=O)C(C)C)cc4)cnc3N)on2)cc1,"enzyme activity, inhibitor",2 µM,32%
C=CC(=O)Nc1cc(Nc2nccc(Nc3cc(Cl)c(F)cc3C(C)(C)O)n2)c(OC)cc1N1CC[C@@H](N(C)C)C1,"enzyme activity, inhibitor",1 µM,51%
O=C(Nc1ccc(C(F)(F)F)cc1)Nc1cccc(C(=O)Nc2ccc3[nH]ncc3c2)c1,"enzyme activity, inhibitor, FRET",1 µM,74%
CCN(CC)CCNC(=O)c1c(C)[nH]c(/C=C2\C(=O)Nc3ccc(F)cc32)c1C,"enzyme activity, inhibitor",10 µM,99%
COc1cc2ncnc(Nc3ccc(Oc4ccccc4)c(C)c3C)c2cc1OC,"enzyme activity, inhibitor",1 µM,-1%
O=C(Nc1ccccc1)Nc1cccc(C(=O)Nc2ccc3[nH]ncc3c2)c1,"enzyme activity, inhibitor, FRET",1 µM,33.2%
COc1cc(C)c(Sc2cnc(NC(=O)c3ccc(N4CCN(CCCCCCCNC(=O)COc5cccc6c5C(=O)N(C5CCC(=O)NC5=O)C6=O)CC4)cc3)s2)cc1C(=O)N1CCN(C(C)=O)CC1 (stereo not drawn),binding,1 µM,> 90%
